ChEMBL document CHEMBL3612019, “Revisiting 1,3,4-Oxadiazol-2-ones: Utilization in the Development of ABHD6 Inhibitors” (Bioorg Med Chem, 2015)
Activity calls are given as the source filed them. The calls are words filed in the database; no cut-off is given here.

Experiments:
[1] = target: T1, Fatty-acid amide hydrolase 1 (Homo sapiens) (UniProt O00519); assay: Inhibition of human FAAH expressed in COS7 cell membranes at 20 uM pre-incubated for 10 mins before [3H]-AEA substrate addition by liquid scintillation counting; details: COS-7
T1 sequence (whole entry): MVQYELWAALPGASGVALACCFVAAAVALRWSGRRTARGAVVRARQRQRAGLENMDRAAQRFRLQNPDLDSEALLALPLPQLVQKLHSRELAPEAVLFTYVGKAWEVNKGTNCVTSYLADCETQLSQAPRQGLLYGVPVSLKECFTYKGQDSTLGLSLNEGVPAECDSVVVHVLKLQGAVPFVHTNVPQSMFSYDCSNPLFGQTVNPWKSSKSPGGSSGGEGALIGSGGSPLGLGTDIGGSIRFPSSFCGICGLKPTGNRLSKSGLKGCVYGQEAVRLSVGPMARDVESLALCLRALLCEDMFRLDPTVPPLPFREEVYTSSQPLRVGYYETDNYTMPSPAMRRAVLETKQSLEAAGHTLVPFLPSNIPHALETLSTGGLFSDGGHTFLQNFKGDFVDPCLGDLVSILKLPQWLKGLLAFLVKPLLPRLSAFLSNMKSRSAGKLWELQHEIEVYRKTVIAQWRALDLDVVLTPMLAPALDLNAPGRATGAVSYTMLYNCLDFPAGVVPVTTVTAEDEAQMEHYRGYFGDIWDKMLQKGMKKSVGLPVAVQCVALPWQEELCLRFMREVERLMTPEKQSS

[2] = target: T2, Monoglyceride lipase (Homo sapiens) (UniProt Q99685); assay: Inhibition of human MAGL expressed in HEK293 cells at 10 uM pre-incubated for 10 mins before 2-AG substrate addition by HPLC method; type: cell-based
T2 sequence (whole entry): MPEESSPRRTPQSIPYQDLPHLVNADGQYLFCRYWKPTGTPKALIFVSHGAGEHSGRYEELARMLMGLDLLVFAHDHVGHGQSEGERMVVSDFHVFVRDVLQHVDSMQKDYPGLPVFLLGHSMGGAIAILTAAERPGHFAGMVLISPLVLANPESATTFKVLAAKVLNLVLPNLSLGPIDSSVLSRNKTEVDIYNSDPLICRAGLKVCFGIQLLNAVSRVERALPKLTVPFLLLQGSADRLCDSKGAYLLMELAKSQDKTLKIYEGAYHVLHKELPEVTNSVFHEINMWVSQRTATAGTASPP
Outline: (§1)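 Lysates of hMAGL-overexpressing HEK293 cells in 50 mM Tris–HCl pH 7.4 with 1 mM EDTA. After a 10 min preincubation with inhibitor or DMSO, 2-AG was added (final 50 µM) and incubated 10 min at 37 °C. The reaction was stopped and samples centrifuged. Arachidonic acid formation and 2-AG depletion were measured by HPLC. Replicates as for the FAAH assay.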

[3] = target: T2, Monoglyceride lipase (Homo sapiens); assay: Inhibition of human MAGL expressed in HEK293 cells at 20 uM pre-incubated for 10 mins before 2-AG substrate addition by HPLC method; type: cell-based; outline: as §1
[4] = target: T3, Monoacylglycerol lipase ABHD6 (Mus musculus) (UniProt Q8R2Y0); assay: Inhibition of ABHD6 in mouse whole brain membranes at 10 uM incubated for 1 hr by TAMRA-FP probe based competitive activity-based protein profiling assay; type: cell membranes; details: Membrane
T3 sequence (whole entry): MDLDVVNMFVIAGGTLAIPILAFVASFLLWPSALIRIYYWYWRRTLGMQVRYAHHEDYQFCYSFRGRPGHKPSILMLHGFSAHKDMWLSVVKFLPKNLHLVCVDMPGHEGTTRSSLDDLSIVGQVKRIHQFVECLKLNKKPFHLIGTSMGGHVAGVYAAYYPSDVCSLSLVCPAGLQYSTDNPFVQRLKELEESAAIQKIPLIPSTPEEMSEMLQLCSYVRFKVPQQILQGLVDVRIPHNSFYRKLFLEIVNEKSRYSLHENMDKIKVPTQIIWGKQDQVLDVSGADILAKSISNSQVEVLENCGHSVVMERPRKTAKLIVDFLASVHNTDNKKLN
Outline: (§2)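 Competitive ABPP on mouse brain membranes (100 µg) treated 1 h with DMSO or inhibitor. TAMRA-FP labelling then ran 1 h at RT (final probe 2 µM). Reaction was quenched with gel loading buffer and proteins resolved by 10% SDS–PAGE for fluorescent band read-out. WWL70 located the ABHD6 band. Gels are representative of two experiments.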

[5] = target: Cannabinoid receptor 1 (Rattus norvegicus) (UniProt P20272); assay: Agonist activity at CB1R in rat cerebellar membranes at 10 uM by [35S]GTPgammaS binding assay; type: functional, cell membranes; details: Cerebellum, Membrane
Cannabinoid receptor 1 (Rattus norvegicus), sequence (P20272 whole entry): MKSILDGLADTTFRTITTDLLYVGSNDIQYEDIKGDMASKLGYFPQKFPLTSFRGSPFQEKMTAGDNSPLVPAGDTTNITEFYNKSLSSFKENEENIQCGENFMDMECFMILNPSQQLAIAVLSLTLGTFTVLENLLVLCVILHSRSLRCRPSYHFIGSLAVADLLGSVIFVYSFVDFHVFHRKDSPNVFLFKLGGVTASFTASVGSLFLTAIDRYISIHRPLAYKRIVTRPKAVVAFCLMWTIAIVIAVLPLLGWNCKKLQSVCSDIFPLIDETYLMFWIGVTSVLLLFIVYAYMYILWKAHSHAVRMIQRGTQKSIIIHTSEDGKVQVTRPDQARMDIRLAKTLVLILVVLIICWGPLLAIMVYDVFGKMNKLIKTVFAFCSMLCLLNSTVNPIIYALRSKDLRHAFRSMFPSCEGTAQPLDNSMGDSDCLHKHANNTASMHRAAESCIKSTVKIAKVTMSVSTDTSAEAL
Outline: (§3)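 Rat cerebellar membranes, [35S]GTPγS binding. Agonist activity is read as % of basal binding. Antagonist activity is read as % of the HU210-evoked response. Compound tested at 10 µM. Values are mean (range), n = 2.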

[6] = target: Cannabinoid receptor 2 (Homo sapiens) (UniProt P34972); assay: Agonist activity at human CB2R expressed in CHO cell membranes at 10 uM by [35S]GTPgammaS binding assay; type: functional
Cannabinoid receptor 2 (Homo sapiens), sequence (P34972 whole entry): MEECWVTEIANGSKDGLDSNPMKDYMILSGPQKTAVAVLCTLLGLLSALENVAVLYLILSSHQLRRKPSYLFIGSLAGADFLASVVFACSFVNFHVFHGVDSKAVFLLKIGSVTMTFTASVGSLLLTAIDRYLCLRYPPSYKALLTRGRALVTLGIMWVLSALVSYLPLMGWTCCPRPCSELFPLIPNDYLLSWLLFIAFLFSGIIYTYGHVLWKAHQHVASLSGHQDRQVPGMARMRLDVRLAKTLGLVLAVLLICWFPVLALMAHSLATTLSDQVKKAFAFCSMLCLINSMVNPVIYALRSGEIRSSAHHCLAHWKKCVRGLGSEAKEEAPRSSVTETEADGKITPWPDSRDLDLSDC

[7] = target: Cannabinoid receptor 1 (Rattus norvegicus) (UniProt P20272); assay: Antagonist activity at CB1R in rat cerebellar membranes assessed as inhibition of HU210-induced response at 10 uM by [35S]GTPgammaS binding assay; type: functional, cell membranes; details: Cerebellum, Membrane; outline: as §3
[8] = target: T4, Monoacylglycerol lipase ABHD6 (Homo sapiens, UniProt Q9BV23); assay: Inhibition of human ABHD6 expressed in HEK293 cells at 1 uM pre-incubated for 10 mins before 2-AG substrate addition followed by rapid 40 fold compound dilution measured after 10 mins by HPLC method; type: cell-based
T4 sequence (Q9BV23 whole entry): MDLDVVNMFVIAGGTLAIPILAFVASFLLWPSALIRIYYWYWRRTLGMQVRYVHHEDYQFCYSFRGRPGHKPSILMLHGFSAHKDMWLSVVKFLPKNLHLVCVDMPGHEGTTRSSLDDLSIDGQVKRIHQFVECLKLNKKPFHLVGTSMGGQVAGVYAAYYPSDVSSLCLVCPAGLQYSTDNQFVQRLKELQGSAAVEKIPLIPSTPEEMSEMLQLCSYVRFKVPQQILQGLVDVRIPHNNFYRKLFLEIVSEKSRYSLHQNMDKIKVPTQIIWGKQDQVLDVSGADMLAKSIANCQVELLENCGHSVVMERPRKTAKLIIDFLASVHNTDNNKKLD

[9] = target: T4, Monoacylglycerol lipase ABHD6; assay: Inhibition of human ABHD6 expressed in HEK293 cells at 1 uM pre-incubated for 10 mins before 2-AG substrate addition followed by rapid 40 fold compound dilution measured after 30 mins by HPLC method; type: cell-based
[10] = target: T5, Monoacylglycerol lipase ABHD6 (Homo sapiens) (UniProt Q9BV23); details: HEK293, 1 uM
T5 sequence (whole entry): T4 sequence (Q9BV23 whole entry)

[11] = target: T3, Monoacylglycerol lipase ABHD6 (Mus musculus); assay: Inhibition of ABHD6 in mouse whole brain membranes at 1 uM incubated for 1 hr by TAMRA-FP probe based competitive activity-based protein profiling assay; type: cell membranes; details: Membrane; outline: as §2

SMILES	inhibition [1]	inhibition [2]	inhibition [3]	inhibition [4]	Activity [5]	Activity [6]	% of HU210 response [7]	IC50 [8]	IC50 [9]	inhibition [10]	inhibition [11]
COc1nn(Cc2cccc(N)c2)c(=O)o1	41%	21%	33%	Active	96%	107%	104%	4.07 µM	3.8 µM	Active	
Nc1cccc(Cn2nc(Oc3ccccc3)oc2=O)c1											Active
